Measured values taken from publication PMC4062594 (Nature chemical biology, 2014).
Entries after “also recorded” stand apart in the source; their conditions may differ.

How the values were obtained:
PTP1B1-321 = molecular target: T1, PTP1B1-321 (Homo sapiens, UniProt P18031); test: PTP assay with DiFMUP substrate; type: biochemical
T1 sequence (P18031 1-321): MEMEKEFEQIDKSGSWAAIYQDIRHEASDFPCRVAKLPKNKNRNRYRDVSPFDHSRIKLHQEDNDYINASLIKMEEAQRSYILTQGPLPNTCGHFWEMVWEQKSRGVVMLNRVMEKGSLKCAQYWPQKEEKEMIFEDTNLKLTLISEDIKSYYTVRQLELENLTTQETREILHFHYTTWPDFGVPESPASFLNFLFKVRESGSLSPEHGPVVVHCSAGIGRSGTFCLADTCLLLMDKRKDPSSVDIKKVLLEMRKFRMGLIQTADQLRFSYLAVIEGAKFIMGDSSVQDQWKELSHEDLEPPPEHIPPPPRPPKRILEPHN

PTP1B1-405 [1] = molecular target: T2, PTP1B1-405 (Homo sapiens, UniProt P18031); test: Limited proteolysis with trypsin; details: saturating concentrations of MSI-1436 (5 μM)
T2 sequence (P18031 1-405): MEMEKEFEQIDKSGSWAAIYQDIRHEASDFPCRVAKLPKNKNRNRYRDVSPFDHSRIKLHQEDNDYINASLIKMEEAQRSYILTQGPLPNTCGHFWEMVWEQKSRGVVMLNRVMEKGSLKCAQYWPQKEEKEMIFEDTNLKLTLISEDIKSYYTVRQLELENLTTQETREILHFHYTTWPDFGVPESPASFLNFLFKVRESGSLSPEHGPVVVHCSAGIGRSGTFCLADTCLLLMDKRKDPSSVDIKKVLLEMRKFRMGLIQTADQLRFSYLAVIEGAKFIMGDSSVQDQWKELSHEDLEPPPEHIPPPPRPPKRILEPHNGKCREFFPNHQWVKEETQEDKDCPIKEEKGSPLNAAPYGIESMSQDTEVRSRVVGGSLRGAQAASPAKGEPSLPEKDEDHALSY

PTP1B (1-346) = molecular target: T3, PTP1B (1-346) (Homo sapiens, UniProt P18031); test: PTP assay, truncation mutant; type: biochemical; details: similar to PTP1B1-321
T3 sequence (P18031 1-346): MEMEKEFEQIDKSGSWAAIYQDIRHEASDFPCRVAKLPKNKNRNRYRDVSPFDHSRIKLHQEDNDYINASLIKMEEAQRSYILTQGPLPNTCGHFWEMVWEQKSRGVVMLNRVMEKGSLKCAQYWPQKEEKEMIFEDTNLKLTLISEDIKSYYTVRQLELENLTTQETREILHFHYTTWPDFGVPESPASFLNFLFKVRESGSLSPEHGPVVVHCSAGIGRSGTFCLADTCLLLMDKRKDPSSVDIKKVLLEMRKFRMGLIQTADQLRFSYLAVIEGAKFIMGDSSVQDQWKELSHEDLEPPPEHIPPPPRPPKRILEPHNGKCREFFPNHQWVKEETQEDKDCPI
How it was run: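 Continuous fluorescence PTP assay with 10 nM purified PTP1B and 10 μM DiFMUP substrate. Emission at 450 nm was monitored for 20 minutes.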

PTP1B1-405 [2] = molecular target: T2, PTP1B1-405; test: Binding of recombinant protein to bead-immobilized compound; details: in vitro
How it was run: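 Beads were washed in the same buffer plus 0.01% NP-40 and 1% glycerol, then heat-eluted in SDS sample buffer. Eluates were run on 10% SDS-PAGE and stained with Coomassie or silver.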

[3] = molecular target: T4, PTP1B in tumor lysates from NDL2 mice (Mus musculus, UniProt P35821); test: Binding assay with bead-immobilized compound in tumor lysates; details: confirmed by immunoblotting
T4 sequence (P35821 1-432): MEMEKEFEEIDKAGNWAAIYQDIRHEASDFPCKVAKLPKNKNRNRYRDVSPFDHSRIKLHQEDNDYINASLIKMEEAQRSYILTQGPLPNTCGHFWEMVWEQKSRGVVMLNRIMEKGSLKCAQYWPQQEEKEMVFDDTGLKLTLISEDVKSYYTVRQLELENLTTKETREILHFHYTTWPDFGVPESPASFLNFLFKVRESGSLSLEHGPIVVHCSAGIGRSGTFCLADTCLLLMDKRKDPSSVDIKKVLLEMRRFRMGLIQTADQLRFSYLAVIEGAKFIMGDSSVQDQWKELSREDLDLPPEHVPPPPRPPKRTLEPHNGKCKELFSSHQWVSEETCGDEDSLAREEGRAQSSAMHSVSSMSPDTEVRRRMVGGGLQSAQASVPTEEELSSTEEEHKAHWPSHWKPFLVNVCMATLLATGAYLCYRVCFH
How it was run: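 Test compound was coupled through its primary amine to NHS-activated magnetic beads (1 mM, 100 mM triethylamine, 8 h, 4°C), and free NHS groups were blocked with 0.8 M aminoethanol. Beads were incubated with 0–1 mg NDL2 tumour lysate protein and washed. Bound protein was eluted by heat in SDS sample buffer, run on 10% SDS-PAGE and identified by immunoblotting. Beads carrying a related amine compound served as negative control.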

10A.B2 cells = test: Cell migration assay; type: cell-based; details: 2D culture, similar extent to PTP1B-directed shRNA
[4] = system: panel of breast cancer cells; test: Cell proliferation assay; type: cell-based
How it was run: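 Cells (1 × 10^4) per well were grown 12–96 hours in growth medium without or with test compound (2 and 5 μM). Proliferation was read by CellTiter-Glo luminescence.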

MCF10A-NeuNT cells = test: Cell migration with PTP1B knock-down and re-expression; type: cell-based
How it was run: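 MCF10A-NeuNT cells carried doxycycline-inducible control or PTP1B shRNA miRs; doxycycline (500 ng/mL) was added 12 h after seeding and refreshed every 12 h. Cells were transfected 24 h with wild type or L192A/S372P PTP1B, then left untreated or given test compound (1 or 2 μM). Cells were run in Matrigel invasion chambers (8.0 μm pores) for 24–48 h, and migrated cells were Giemsa-stained and counted. Three experiments, in duplicate.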

[5] = system: tyrosine phosphorylation-dependent signaling in tumors; test: Immunoblotting of tumor lysates from NDL2 mice; type: in vivo; details: tumor samples from treated NDL2 animals
How it was run: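 Tumours from treated NDL2 mice were dissected free of connective tissue, ground under liquid nitrogen and lysed 30 min on ice. Lysis buffer: HEPES pH 7.4, glycerol, Triton X-100, NaCl, EGTA, 1 mM orthovanadate, 20 mM NaF, protease inhibitors. Lysates were cleared at 12,000 x g, 15 min, 4 °C. Lysate (20 μg) was blotted with anti-phosphotyrosine (4G10), anti-p62DOK and anti-phospho-Erk, then stripped and reprobed with total-protein antibodies.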

[6] = patients; cited from earlier work

mode of inhibition (PTP1B1-321): reversible non-competitive inhibitor
sensitivity to trypsin (PTP1B1-405 [1]): more trypsin-resistant state
inhibitory potency compared to PTP1B1-405 and PTP1B1-394 (PTP1B (1-346)): lower
binding to bead-immobilized compound (PTP1B1-405 [2]): bound
SMILES: CC(C)[C@@H](CC[C@@H](C)[C@H]1CC[C@H]2[C@@H]3[C@H](O)C[C@H]4C[C@@H](NCCCNCCCCNCCCN)CC[C@]4(C)[C@H]3CC[C@]12C)OS(=O)(=O)O [MSI-1436, Trodusquemine]
retention of 50 kDa band (PTP1B) by compound beads [3]: PTP1B was cleared from the lysate; also recorded: retained
migration (10A.B2 cells): inhibited migration
nature of effects (cytostatic versus cytotoxic) [4]: primarily cytostatic, rather than cytotoxic
proliferation ([4]; cells sensitive to Lapatinib, MSI-1436 2 and 5 μM): inhibited proliferation
migration (MCF10A-NeuNT cells; PTP1B knock-down, reconstituted with PTP1B-L192A/S372P, MSI-1436 1 or 2 μM): no longer sensitive
migration (MCF10A-NeuNT cells; PTP1B knock-down, reconstituted with wild type PTP1B, MSI-1436 1 or 2 μM): remained sensitive to inhibition
migration (MCF10A-NeuNT cells; absence of doxycycline (endogenous PTP1B)): attenuated
phosphorylation of p44/42 MAP kinase [5]: decrease
tyrosine phosphorylation of p62DOK [5]: significant increase
tolerability [6]: well tolerated
